# Assay results from ChEMBL document CHEMBL1122293, “Synthesis, evaluation of chemical reactivity, and murine antineoplastic activity of 2-hydroxy-5-(3,4-dichlorophenyl)-6,7-bis(hydroxymethyl)-2,3-dihydro-1H- pyrrolizine bis(2-propylcarbamate) and 2-acyloxy derivatives as potential water-soluble prodrugs” (J Med Chem, 1983).
# Columns and labels:
# B16 [1] = test: No. of cures on day 60 at 10 mg/kg (ip) against B16 melanocarcinoma in mice; format: functional, Mus musculus
# Procedure, shortened: (§1)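 Female BDF1 mice given ip 0.5 mL of tumor brei (1.0 g tissue per 10 mL). Nine daily ip doses beginning 24 h later, as Klucel suspensions or a water/Tween-80 suspension. Acute toxicity scored day 5; survival read day 60. Cures counted per 10-animal group at day 60; weight difference reported as treated minus control (g).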
# B16 [2] = test: No. of cures on day 60 at 20 mg/kg (ip) against B16 melanocarcinoma in mice; format: functional, Mus musculus; procedure, shortened: as §1
# P388 [3] = test: Weight difference at 100 mg/kg (ip)against P388 Lymphocytic Leukemia in mice; format: functional, Mus musculus
# Procedure, shortened: (§2)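 Male CDF1 mice given 6×10^6 leukemia cells ip. Five daily ip doses beginning 24 h later, as Klucel suspension or aqueous solution. Acute toxicity on day 5; survival assessed on day 30. Weight difference reported as treated minus control (g).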
# B16 [4] = test: Median survival time of test animals compared to controls at 10 mg/kg (ip) against B16 melanocarcinoma in mice; format: functional, Mus musculus
# Procedure, shortened: (§3)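 Female BDF1 mice received B16 tumor brei ip (0.5 mL of 1.0 g tissue per 10 mL). From 24 h later they got nine daily ip doses, suspended in Klucel or water/Tween-80. Acute toxicity was assessed on day 5 and survival was evaluated on day 60. The value is median survival as % T/C, with 10 mice per group and a positive control run in parallel.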
# P388 [5] = test: Weight difference at 50 mg/kg (ip)against P388 Lymphocytic Leukemia in mice; format: functional, Mus musculus; procedure, shortened: as §2
# P388 [6] = test: Weight difference at 12.5 mg/kg (ip)against P388 Lymphocytic Leukemia in mice; format: functional, Mus musculus
# Procedure, shortened: (§4)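 P388 leukemia cells inoculated ip into male CDF1 mice; ip treatment started 24 h later, five daily doses, as Klucel (hydroxypropylcellulose) suspension or aqueous solution. Acute toxicity on day 5. Day-30 median survival of treated versus control mice expressed as % T/C. Weight difference is treated minus control, in grams.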
# P388 [7] = test: Log of the tumor cell population at the end of treatment at 6.25 mg/kg (ip) against P388 Lymphocytic Leukemia in mice; format: functional, Mus musculus
# B16 [8] = test: No. of cures on day 60 at 5 mg/kg (ip) against B16 melanocarcinoma in mice; format: functional, Mus musculus; procedure, shortened: as §1
# P388 [9] = test: Weight difference at 6.25 mg/kg (ip)against P388 Lymphocytic Leukemia in mice; format: functional, Mus musculus; procedure, shortened: as §2
# B16 [10] = test: No. of cures on day 60 at 80 mg/kg (ip) against B16 melanocarcinoma in mice; format: functional, Mus musculus; procedure, shortened: as §1
# P388 [11] = test: Median survival time of test animals compared to controls at 6.25 mg/kg (ip) against P388 Lymphocytic Leukemia in mice; format: functional, Mus musculus
# Procedure, shortened: (§5)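 P388 leukemia cells were inoculated ip into male CDF1 mice. Treatment began 24 h later, given ip as five daily doses, either as a Klucel (hydroxypropylcellulose) suspension or as an aqueous solution. Acute toxicity was assessed on day 5 and results were read on day 30. The value is median survival of treated versus control mice, as % T/C.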
# B16 [12] = test: Weight difference at 5 mg/kg (ip)against B16 melanocarcinoma in mice; format: functional, Mus musculus; procedure, shortened: as §1
# P388 [13] = test: Median survival time of test animals compared to controls at 25 mg/kg (ip) against P388 Lymphocytic Leukemia in mice; format: functional, Mus musculus; procedure, shortened: as §5
# P388 [14] = test: Log of the tumor cell population at the end of treatment at 50 mg/kg (ip) against P388 Lymphocytic Leukemia in mice; format: functional, Mus musculus
# B16 [15] = test: Median survival time of test animals compared to controls at 80 mg/kg (ip) against B16 melanocarcinoma in mice; format: functional, Mus musculus; procedure, shortened: as §3
# B16 [16] = test: Weight difference at 40 mg/kg (ip)against B16 melanocarcinoma in mice; format: functional, Mus musculus; procedure, shortened: as §1
# [17] = Water solubility of the compound; format: ADME; details: read-out: S
# Procedure, shortened: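 Excess bis(carbamate) (30-60 mg) in 2 mL distilled water, vortexed 10 min, filtered through Teflon wool and diluted. UV absorbance read at 291 nm. Concentration from a linear Beer's law calibration made with a salt standard (r = 0.998).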
# P388 [18] = test: Log of the tumor cell population at the end of treatment at 25 mg/kg (ip) against P388 Lymphocytic Leukemia in mice; format: functional, Mus musculus
# B16 [19] = test: Median survival time of test animals compared to controls at 40 mg/kg (ip) against B16 melanocarcinoma in mice; format: functional, Mus musculus; procedure, shortened: as §3
# P388 [20] = test: Log of the tumor cell population at the end of treatment at 100 mg/kg (ip) against P388 Lymphocytic Leukemia in mice; format: functional, Mus musculus
# B16 [21] = test: Weight difference at 20 mg/kg (ip) against B16 melanocarcinoma in mice; format: functional, Mus musculus; procedure, shortened: as §1
# P388 [22] = test: Weight difference at 25 mg/kg (ip)against P388 Lymphocytic Leukemia in mice; format: functional, Mus musculus; procedure, shortened: as §2
# B16 [23] = test: Median survival time of test animals compared to controls at 20 mg/kg (ip) against B16 melanocarcinoma in mice; format: functional, Mus musculus; procedure, shortened: as §3
# P388 [24] = test: Median survival time of test animals compared to controls at 12.5 mg/kg (ip) against P388 Lymphocytic Leukemia in mice; format: functional, Mus musculus; procedure, shortened: as §4
# B16 [25] = test: Weight difference at 10 mg/kg (ip)against B16 melanocarcinoma in mice; format: functional, Mus musculus; procedure, shortened: as §1
# B16 [26] = test: Median survival time of test animals compared to controls at 5 mg/kg (ip) against B16 melanocarcinoma in mice; format: functional, Mus musculus; procedure, shortened: as §3
# B16 [27] = test: Weight difference at 80 mg/kg (ip) against B16 melanocarcinoma in mice; format: functional, Mus musculus; procedure, shortened: as §1
# P388 [28] = test: Median survival time of test animals compared to controls at 50 mg/kg (ip) against P388 Lymphocytic Leukemia in mice; format: functional, Mus musculus; procedure, shortened: as §5
# P388 [29] = test: Log of the tumor cell population at the end of treatment at 12.5 mg/kg (ip) against P388 Lymphocytic Leukemia in mice; format: functional, Mus musculus
# P388 [30] = test: Median survival time of test animals compared to controls at 100 mg/kg (ip) against P388 Lymphocytic Leukemia in mice; format: functional, Mus musculus; procedure, shortened: as §5
# B16 [31] = test: No. of cures on day 60 at 40 mg/kg (ip) against B16 melanocarcinoma in mice; format: functional, Mus musculus; procedure, shortened: as §1
compound,measurement,setting,value
CC(C)NC(=O)OCc1c(COC(=O)NC(C)C)c(-c2ccc(Cl)c(Cl)c2)n2c1CC(O)C2 (configuration not stated),Cures,B16 [1],0
same,Cures,B16 [2],0
same,Weight change,P388 [3],-6.3 g
same,T/C,B16 [4],143%
same,Weight change,P388 [5],-5.6 g
same,Weight change,P388 [6],-2.7 g
same,Log cell kill,P388 [7],0.08
same,Cures,B16 [8],0
same,Weight change,P388 [9],-2.1 g
same,Cures,B16 [10],0
same,T/C,P388 [11],140%
same,Weight change,B16 [12],0.1 g
same,T/C,P388 [13],145%
same,Log cell kill,P388 [14],0.85
same,T/C,B16 [15],101%
same,Weight change,B16 [16],-0.9 g
same,solubility,[17],40.2 µM
same,Log cell kill,P388 [18],0.46
same,T/C,B16 [19],223%
same,Log cell kill,P388 [20],2.16
same,Weight change,B16 [21],0 g
same,Weight change,P388 [22],-3.8 g
same,T/C,B16 [23],196%
same,T/C,P388 [24],147%
same,half-life,Half life was determined,31 min
same,Weight change,B16 [25],0.2 g
same,T/C,B16 [26],129%
same,Weight change,B16 [27],-2.4 g
same,T/C,P388 [28],150%
same,Log cell kill,P388 [29],0.62
same,T/C,P388 [30],166%
same,Cures,B16 [31],4
